Calls of active or inactive are those of the source. No cut-off for these calls is given here.
Columns and labels:
Salmonella typhimurium [1] = assay: Forward mutagenic activity in Salmonella Typhimurium […] assessed as mutant fraction at 2.5 mg/ml after 2 hrs in absence of rat S9 liver homogenate; assay type: toxicity, organism-based; conditions: salmonella enterica subsp. enterica serovar typhimurium
Summary of the method: (§1)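 Forward mutation assay in S. typhimurium TM677 carrying pKM101, with or without Aroclor 1254-induced rat liver S-9 (9000×g). Substance in DMSO incubated with bacteria 2 h at 37°, quenched with PBS and plated in triplicate with and without 8-azaguanine, then grown 48–60 h at 37°. Mutant fraction is the mean 8-azaguanine-resistant colony count over the mean count without 8-azaguanine, corrected for dilution.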

Salmonella typhimurium [2] = assay: Bactericidal activity against Salmonella Typhimurium […] assessed as survival at 0.625 mg/ml after 48 to 60 hrs in absence of rat S9 liver homogenate relative to control; assay type: functional, organism-based; conditions: Salmonella enterica subsp. enterica serovar Typhimurium
Summary of the method: (§2)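 TM677 (pKM101) exposed to test substance in DMSO with or without S-9 from livers of Aroclor 1254-pretreated rats, 2 h at 37°, quenched with PBS, centrifuged, diluted and plated in triplicate without 8-azaguanine. Colonies scored after 48–60 h at 37°. Survival is expressed relative to a DMSO-only control after correction for dilution.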

Salmonella typhimurium [3] = assay: Bactericidal activity against Salmonella Typhimurium […] assessed as survival at 1.25 mg/ml after 48 to 60 hrs in absence of rat S9 liver homogenate relative to control; assay type: functional, organism-based; conditions: Salmonella enterica subsp. enterica serovar Typhimurium; summary of the method: as §2
Salmonella typhimurium [4] = assay: Forward mutagenic activity in Salmonella Typhimurium […] assessed as mutant fraction at 0.625 mg/ml after 2 hrs in absence of rat S9 liver homogenate; assay type: toxicity, organism-based; conditions: salmonella enterica subsp. enterica serovar typhimurium; summary of the method: as §1
Biomphalaria glabrata [5] = assay: Molluscicidal activity against Biomphalaria glabrata assessed as mortality at 20 ppm after 24 hrs; assay type: functional
Summary of the method: (§3)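 Lab-bred B. glabrata (about 12 mm shell diameter), five snails per test, tested in duplicate at 21–22°. Samples dissolved in MeOH and diluted in dechlorinated tap water, final MeOH ≤1% v/v. Snails immersed 24 h, rinsed, then held 24 h in clean water. Death means no heartbeat under a dissecting microscope. Negative control was 1% MeOH.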

Salmonella typhimurium [6] = assay: Forward mutagenic activity in Salmonella Typhimurium […] assessed as mutant fraction at 0.3125 mg/ml after 2 hrs in absence of rat S9 liver homogenate; assay type: toxicity, organism-based; conditions: salmonella enterica subsp. enterica serovar typhimurium; summary of the method: as §1
Salmonella typhimurium [7] = assay: Bactericidal activity against Salmonella Typhimurium […] assessed as survival at 2.5 mg/ml after 48 to 60 hrs in absence of rat S9 liver homogenate relative to control; assay type: functional, organism-based; conditions: Salmonella enterica subsp. enterica serovar Typhimurium; summary of the method: as §2
Salmonella typhimurium [8] = assay: Forward mutagenic activity in Salmonella Typhimurium […] assessed as mutant fraction at 1.25 mg/ml after 2 hrs in absence of rat S9 liver homogenate; assay type: toxicity, organism-based; conditions: salmonella enterica subsp. enterica serovar typhimurium; summary of the method: as §1
Salmonella typhimurium [9] = assay: Forward mutagenic activity in Salmonella Typhimurium […] assessed as mutant fraction at 5 mg/ml after 2 hrs in absence of rat S9 liver homogenate; assay type: toxicity, organism-based; conditions: salmonella enterica subsp. enterica serovar typhimurium; summary of the method: as §1
Salmonella typhimurium [10] = assay: Bactericidal activity against Salmonella Typhimurium […] assessed as survival at 5 mg/ml after 48 to 60 hrs in absence of rat S9 liver homogenate relative to control; assay type: functional, organism-based; conditions: Salmonella enterica subsp. enterica serovar Typhimurium; summary of the method: as §2
Salmonella typhimurium [11] = assay: Bactericidal activity against Salmonella Typhimurium […] assessed as survival at 0.3125 mg/ml after 48 to 60 hrs in absence of rat S9 liver homogenate relative to control; assay type: functional, organism-based; conditions: Salmonella enterica subsp. enterica serovar Typhimurium; summary of the method: as §2
Biomphalaria glabrata [12] = assay: Molluscicidal activity against Biomphalaria glabrata assessed as mortality at 15 ppm after 24 hrs; assay type: functional; summary of the method: as §3
Salmonella typhimurium [13] = assay: Bactericidal activity against Salmonella Typhimurium […] assessed as survival at 1.25 mg/ml after 48 to 60 hrs in presence of rat S9 liver homogenate relative to control; assay type: functional, organism-based; conditions: Salmonella enterica subsp. enterica serovar Typhimurium, Liver S9 fraction; summary of the method: as §2
Salmonella typhimurium [14] = assay: Bactericidal activity against Salmonella Typhimurium […] assessed as survival at 0.625 mg/ml after 48 to 60 hrs in presence of rat S9 liver homogenate relative to control; assay type: functional, organism-based; conditions: Salmonella enterica subsp. enterica serovar Typhimurium, Liver S9 fraction; summary of the method: as §2
Salmonella typhimurium [15] = assay: Forward mutagenic activity in Salmonella Typhimurium […] assessed as mutant fraction at 1.25 mg/ml after 2 hrs in presence of rat S9 liver homogenate; assay type: toxicity, organism-based; conditions: salmonella enterica subsp. enterica serovar typhimurium; summary of the method: as §1
Salmonella typhimurium [16] = assay: Forward mutagenic activity in Salmonella Typhimurium […] assessed as mutant fraction at 2.5 mg/ml after 2 hrs in presence of rat S9 liver homogenate; assay type: toxicity, organism-based; conditions: salmonella enterica subsp. enterica serovar typhimurium; summary of the method: as §1
Salmonella typhimurium [17] = assay: Bactericidal activity against Salmonella Typhimurium […] assessed as survival at 0.3125 mg/ml after 48 to 60 hrs in presence of rat S9 liver homogenate relative to control; assay type: functional, organism-based; conditions: Salmonella enterica subsp. enterica serovar Typhimurium, Liver S9 fraction; summary of the method: as §2
Salmonella typhimurium [18] = assay: Forward mutagenic activity in Salmonella Typhimurium […] assessed as mutant fraction at 0.625 mg/ml after 2 hrs in presence of rat S9 liver homogenate; assay type: toxicity, organism-based; conditions: salmonella enterica subsp. enterica serovar typhimurium; summary of the method: as §1
Salmonella typhimurium [19] = assay: Bactericidal activity against Salmonella Typhimurium […] assessed as survival at 2.5 mg/ml after 48 to 60 hrs in presence of rat S9 liver homogenate relative to control; assay type: functional, organism-based; conditions: Salmonella enterica subsp. enterica serovar Typhimurium, Liver S9 fraction; summary of the method: as §2
Salmonella typhimurium [20] = assay: Forward mutagenic activity in Salmonella Typhimurium […] assessed as mutant fraction at 0.3125 mg/ml after 2 hrs in presence of rat S9 liver homogenate; assay type: toxicity, organism-based; conditions: salmonella enterica subsp. enterica serovar typhimurium; summary of the method: as §1
Salmonella typhimurium [21] = assay: Bactericidal activity against Salmonella Typhimurium […] assessed as survival at 5 mg/ml after 48 to 60 hrs in presence of rat S9 liver homogenate relative to control; assay type: functional, organism-based; conditions: Salmonella enterica subsp. enterica serovar Typhimurium, Liver S9 fraction; summary of the method: as §2
Salmonella typhimurium [22] = assay: Forward mutagenic activity in Salmonella Typhimurium […] assessed as mutant fraction at 5 mg/ml after 2 hrs in presence of rat S9 liver homogenate; assay type: toxicity, organism-based; conditions: salmonella enterica subsp. enterica serovar typhimurium; summary of the method: as §1
Salmonella typhimurium [23] = assay: Bactericidal activity against Salmonella Typhimurium […] assessed as survival at 0.058 mg/ml after 48 to 60 hrs in absence of rat S9 liver homogenate; assay type: functional, organism-based; conditions: Salmonella enterica subsp. enterica serovar Typhimurium
Summary of the method: (§4)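 Forward mutation assay in S. typhimurium TM677 carrying plasmid pKM101, without S-9. Bacteria were mixed with MEM, test substance added in DMSO, and incubated 2 h at 37°. The mix was quenched with PBS, pelleted, diluted and plated in triplicate without 8-azaguanine. Colonies were counted after 48–60 h at 37°. Survival was dilution-corrected and taken relative to a DMSO-only control.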

Salmonella typhimurium [24] = assay: Bactericidal activity against Salmonella Typhimurium […] assessed as survival at 50 mg/ml after 48 to 60 hrs in presence of rat S9 liver homogenate; assay type: functional, organism-based; conditions: Salmonella enterica subsp. enterica serovar Typhimurium, Liver S9 fraction
Summary of the method: (§5)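 TM677 (pKM101) forward mutation assay run with a 9000×g liver supernatant (S-9) from Aroclor 1254-pretreated rats. Test substance was added in DMSO and incubated 2 h at 37°, then quenched with PBS. Cells were pelleted, diluted and plated in triplicate without 8-azaguanine, and colonies counted after 48–60 h at 37°. Survival was dilution-corrected and taken relative to a DMSO solvent control.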

Salmonella typhimurium [25] = assay: Bactericidal activity against Salmonella Typhimurium […] assessed as survival at 5.8 mg/ml after 48 to 60 hrs in absence of rat S9 liver homogenate; assay type: functional, organism-based; conditions: Salmonella enterica subsp. enterica serovar Typhimurium; summary of the method: as §4
Salmonella typhimurium [26] = assay: Bactericidal activity against Salmonella Typhimurium […] assessed as survival at 0.58 mg/ml after 48 to 60 hrs in absence of rat S9 liver homogenate; assay type: functional, organism-based; conditions: Salmonella enterica subsp. enterica serovar Typhimurium; summary of the method: as §4
Salmonella typhimurium [27] = assay: Bactericidal activity against Salmonella Typhimurium […] assessed as survival at 0.5 mg/ml after 48 to 60 hrs in presence of rat S9 liver homogenate; assay type: functional, organism-based; conditions: Salmonella enterica subsp. enterica serovar Typhimurium, Liver S9 fraction; summary of the method: as §5
Biomphalaria glabrata [28] = assay: Molluscicidal activity against Biomphalaria glabrata assessed as mortality at 1.25 ppm after 24 hrs; assay type: functional; summary of the method: as §3

Row | Compound | Activity (Salmonella typhimurium [1]) | Activity (Salmonella typhimurium [2]) [%] | Activity (Salmonella typhimurium [3]) [%] | Activity (Salmonella typhimurium [4]) | Activity (Biomphalaria glabrata [5]) | Activity (Salmonella typhimurium [6]) | Activity (Salmonella typhimurium [7]) [%] | Activity (Salmonella typhimurium [8]) | Activity (Salmonella typhimurium [9]) | Activity (Salmonella typhimurium [10]) [%] | Activity (Salmonella typhimurium [11]) [%] | Activity (Salmonella typhimurium [13]) [%] | Activity (Salmonella typhimurium [14]) [%] | Activity (Salmonella typhimurium [15]) | Activity (Salmonella typhimurium [16]) | Activity (Salmonella typhimurium [17]) [%] | Activity (Salmonella typhimurium [18]) | Activity (Salmonella typhimurium [19]) [%] | Activity (Salmonella typhimurium [20]) | Activity (Salmonella typhimurium [21]) | other results
1 | CC(=O)N[C@H]1[C@H](O[C@H]2CC[C@]3(C)[C@H]4CC=C5[C@H]6CC(C)(C)CC[C@]6(C(=O)O)CC[C@@]5(C)[C@]4(C)CC[C@H]3C2(C)C)O[C@H](CO[C@@H]2O[C@H](CO)[C@@H](O)[C@H](O)[C@H]2O)[C@@H](O)[C@@H]1O | 3.1 | 100 | 100 | 4.2 | 100% | 4.1 | 100 | 4 | 5 | 100 | 100 | – | – | – | – | – | – | – | – | – | –
2 | CC(=O)N[C@H]1[C@H](O[C@H]2CC[C@]3(C)[C@H]4CC=C5[C@H]6CC(C)(C)CC[C@]6(C(=O)O)[C@H](O)C[C@@]5(C)[C@]4(C)CC[C@H]3C2(C)C)O[C@H](CO)[C@@H](O)[C@@H]1O | 4.7 | 100 | 100 | 5.4 | – | 4.9 | 100 | 5.4 | 4.7 | 100 | 100 | 200 | 100 | 2.6 | 2.9 | 100 | 3.1 | 100 | 3.2 | 100% | Activity (Biomphalaria glabrata [12]): 100%; Activity (Salmonella typhimurium [22]): 4.6
3 | CC1(C)CC[C@]2(C(=O)O)[C@H](O)C[C@]3(C)C(=CC[C@@H]4[C@@]5(C)CC[C@H](OS(=O)(=O)O)C(C)(C)[C@@H]5CC[C@]43C)[C@H]2C1 | – | – | – | – | Non-toxic | – | – | – | – | – | – | – | – | – | – | – | – | – | – | inactive | Activity (Salmonella typhimurium [23]): inactive; Activity (Salmonella typhimurium [24]): inactive; Activity (Salmonella typhimurium [25]): inactive; Activity (Salmonella typhimurium [26]): inactive; Activity (Salmonella typhimurium [27]): inactive
4 | CC(=O)N[C@H]1[C@H](O[C@H]2CC[C@]3(C)[C@H]4CC=C5[C@H]6CC(C)(C)CC[C@]6(C(=O)O)CC[C@@]5(C)[C@]4(C)CC[C@H]3C2(C)C)O[C@H](CO)[C@@H](O)[C@@H]1O [ARIDANIN] | 3.3 | 98 | 100 | 5.6 | – | 4.5 | 100 | 4.1 | 4.2 | 100 | 89 | 100 | 100 | 3.2 | 2.8 | 100 | 2.9 | 100 | 2.5 | 100% | Activity (Biomphalaria glabrata [28]): 100%; Activity (Salmonella typhimurium [22]): 4
